The record followed here is ChEMBL document CHEMBL1144948, “Design and synthesis of 1,5-diarylbenzimidazoles as inhibitors of the VEGF-receptor KDR” (Bioorg Med Chem Lett, 2003).

In brackets after ≈: the same amount, converted by molar mass. A value given as a limit tells only on which side of the number the result lay.

Data set [1] is described as follows: CL (clearance) of compound was determined as average of four rats at each dose of 5 mg/kg intravenous and 20 mg/kg peroral administration. It counts as ADME, organism-based. As to conditions: rat, in vivo. In a few lines:
(§1)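 Rats, four per route and values averaged; 5 mpk iv given as a solution in DMSO, 20 mpk po as a suspension in 0.5% methocel.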

Data set [2] can be described thus: Volume distribution of compound was determined as average of four rats at each dose of 5 mg/kg intravenous and 20 mg/kg peroral administration. The data set is classed as ADME, organism-based. Particulars: rat, in vivo, read-out: Vdss. In a few lines:
as §1

The test system of another data set is HUVEC. Nature of the data set: Inhibition of HUVEC cell proliferation. As to conditions: Homo sapiens.
Data set [3] can be described thus: Solubility at pH 7.4. Particulars: buffer. It counts as physicochemical. In a few lines:
(§2)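 Saturated compound solution in pH-adjusted buffer is filtered. Concentration comes from the HPLC peak area compared against standard methanolic solutions.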

A short description of data set [4]: Half life period as average of four rats at each dose of 5 mg/kg intravenous and 20 mg/kg peroral administration. It counts as ADME, organism-based. As to conditions: rat, in vivo. In a few lines: as §1
Data set [5] in a line: CL (clearance) of compound was determined after intravenous administration in average of two dogs at a dose of 1 mg/kg. It counts as ADME, organism-based, Canis lupus familiaris. On the set-up: dose 1 mg/kg, route intravenous. Particulars: dog, in vivo. In a few lines:
(§3)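 Dogs (n=2, averaged) received 1 mpk iv as a solution in DMSO.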

Data set [6] can be described thus: Volume distribution (Vdss) of compound was determined after intravenous administration in average of two dogs at a dose of 1 mg/kg. The data set is classed as ADME, organism-based, Canis lupus familiaris. Also on record: dose 1 mg/kg, route intravenous. Particulars: dog, in vivo, read-out: Vdss. In a few lines: as §3
Data set [7] can be described thus: Partition coefficient (logP). The data set is classed as physicochemical. Particulars: octanol/water. In a few lines:
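Shake-flask partition: a methanolic sample aliquot added to equal volumes of 1-octanol and pH 7.4 buffer, equilibrated 8 h, then compound concentration measured in each phase.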

Data set [8] can be described thus: Oral bioavailability (F%) of compound was determined as average of four rats at each dose of 5 mg/kg intravenous and 20 mg/kg peroral administration. It counts as ADME, organism-based. Particulars: rat, in vivo. In a few lines:
as §1

Another data set is filed under the species Homo sapiens. In words: Compound tested for ability to bind to human plasma protein. The data set is classed as cell-free. In a few lines:
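Human plasma binding: buffer solutions of test compound equilibrated with human plasma, free and bound drug separated by ultrafiltration, free compound concentration measured by HPLC; reported as percent bound.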

A short description of data set [9]: Solubility atpH 5.2. As to conditions: pH 5.2. It counts as physicochemical. In a few lines:
as §2

Data set [10] in a line: Half life period (t1/2) of compound was determined after intravenous administration in average of two dogs at a dose of 1 mg/kg. The data set is classed as ADME, organism-based, Canis lupus familiaris. On the set-up: dose 1 mg/kg, route intravenous. As to conditions: dog, in vivo. In a few lines:
as §3

Data set [11] in a line: Volume distribution of compound was determined as average of four rats at each dose of 5 mg/kg intravenous and 16 mg/kg peroral administration. The data set is classed as ADME, organism-based. Particulars: rat, in vivo, read-out: Vdss. In a few lines: (§4)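 Rats (n=4 per route, averaged) dosed 5 mpk iv as a DMSO solution and 16 mpk po as a suspension in 0.5% methocel.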

Data set [12] is described as follows: CL (clearance) of compound was determined as average of four rats at each dose of 5 mg/kg intravenous and 16 mg/kg peroral administration. The data set is classed as ADME, organism-based. Particulars: rat, in vivo. In a few lines: as §4
Data set [13] can be described thus: Half life period as average of four rats at each dose of 5 mg/kg intravenous and 16 mg/kg peroral administration. It counts as ADME, organism-based. As to conditions: rat, in vivo. In a few lines: as §4
A short description of data set [14]: Oral bioavailability (F%) of compound was determined as average of four rats at each dose of 5 mg/kg intravenous and 16 mg/kg peroral administration. The data set is classed as ADME, organism-based. Particulars: rat, in vivo. In a few lines: as §4
Data set [15] can be described thus: Solubility at pH 5.2. The data set is classed as physicochemical. As to conditions: buffer. In a few lines:
as §2

As to `O=c1cc(-c2ccc3c(c2)ncn3-c2ccccc2)ccn1CCCN1CCCCC1`, the clearance was determined as 17.3 mL/min/kg in [1] and 8.9 mL/min/kg in [5]. Besides, the Vd in data set [2] came to 3.9 L/kg; in [6] it was 7.9 L/kg. Also, in the data set on HUVEC, the IC50 (commonly the concentration that gives 50% inhibition) was determined as 37 nM. The solubility – broadly, how much of the substance goes into solution per volume – in data set [3] amounted to 8400 µg/mL (≈ 20.4 mM); in [9], 33900 µg/mL (≈ 82.2 mM). The half-life (as a rule, the time needed for the level to fall by half in the phase considered) in data set [4] is 2.9 h; in data set [10], 10.4 h. Also, the logP (usually a log measure of how a compound divides between an organic and an aqueous phase) in data set [7] came to 2.25. In addition, the bioavailability (commonly dose-corrected exposure relative to a reference, in per cent) in data set [8] came to 73%. In addition, the Binding in the data set filed under Homo sapiens is 80.7%.

Regarding `O=c1ccc(-c2ccc3c(c2)ncn3-c2ccccc2)cn1CCCN1CCCCC1`, in the data set with HUVEC, the IC50 worked out at 152 nM.

On to `O=c1nc(-c2ccc3c(c2)ncn3-c2ccccc2)ccn1CCCN1CCCCC1`, for which the IC50 in the data set on HUVEC came out at 164 nM.

Regarding `COc1ccc(-c2ccc3c(c2)ncn3-c2ccccc2)cc1`, the IC50 in the data set on HUVEC was above 1000 nM.

In data set [3], `O=c1ccc(-c2ccc3c(c2)ncn3-c2ccccc2)cn1CCN1CCCCC1` came in with a solubility above 1000 µg/mL. In the data set filed under Homo sapiens, this compound showed a Binding of 85%.

On to `c1ccc(-n2cnc3cc(-c4ccc(OCCN5CCCCC5)cc4)ccc32)cc1`, for which the IC50 with HUVEC came to 87 nM. Besides, the solubility in data set [3] is below 0.01 µg/mL; in data set [15], 120 µg/mL (≈ 0.302 mM). The Vd in [11] was found to be 1.9 L/kg; in data set [6] it was 3.1 L/kg. For the same compound, the values for the clearance in data set [5] and in data set [12] were 4.6 mL/min/kg and 14.4 mL/min/kg, respectively. Further, the logP in data set [7] is 4.29. For the same compound, the half-life in data set [13] is 6.1 h; in data set [10], 5.2 h. This compound also yielded a bioavailability in [14] of 76%. The compound further returned a Binding in the data set filed under Homo sapiens of 99.4%.

Compound `c1ccc(-n2cnc3cc(-c4ccc(OCCN5CCCCC5)cc4)cnc32)cc1` displayed an IC50 with HUVEC of 48 nM. Also, the solubility in data set [3] stood at 21 µg/mL (≈ 0.0527 mM); in data set [15], 6460 µg/mL (≈ 16.2 mM). The compound further had a logP in [7] of 3.55. Further, in the data set listed under Homo sapiens, the Binding was determined as 97.4%.

In the case of `c1ccc(-n2cnc3cc(-c4ccc(NCCN5CCOCC5)nc4)ccc32)cc1`, in the data set with HUVEC, the IC50 worked out at 213 nM.

In the data set with HUVEC, `c1ccc(-n2cnc3cc(-c4ccc(OCCN5CCCCC5)nc4)ccc32)cc1` returned an IC50 of 122 nM.
